Test results: ChEMBL document CHEMBL5058577, “EUbOPEN Chemogenomics Library 2 (Multiplex)” (2022)

Tested on: Fibroblast
Experiment: Multiplex assay against human fibroblast
Assay type: toxicity, cell-based
Method in brief: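 At seeding, live cells were stained with Hoechst33342, BioTracker Green Microtubule Cytoskeleton Dye, MitoTracker Red and Annexin V Alexa Fluor 680. After compound addition they were imaged on a CQ1 microscope at 37°C and 5% CO2, and CellPathfinder machine-learning gating sorted them into Hoechst high-intensity objects or normal cells, with normal cells further split into healthy, pyknosed or fragmented nuclei and pyknosed cells into mitotic or apoptotic. Tubulin, mitochondrial-mass and membrane-permeability phenotypes are given as per cents of cells with healthy nuclei.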

[1] = 12 h, 1 µM, compound concentration 1 uM, replicate 1
[2] = 12 h, 1 µM, compound concentration 1 uM, replicate 2
[3] = 12 h, 10 µM, compound concentration 10 uM, replicate 1
[4] = 12 h, 10 µM, compound concentration 10 uM, replicate 2
[5] = 24 h, 1 µM, compound concentration 1 uM, replicate 1
[6] = 24 h, 1 µM, compound concentration 1 uM, replicate 2
[7] = 24 h, 10 µM, compound concentration 10 uM, replicate 1
[8] = 24 h, 10 µM, compound concentration 10 uM, replicate 2
[9] = 48 h, 1 µM, compound concentration 1 uM, replicate 1
[10] = 48 h, 1 µM, compound concentration 1 uM, replicate 2
[11] = 48 h, 10 µM, compound concentration 10 uM, replicate 1
[12] = 48 h, 10 µM, compound concentration 10 uM, replicate 2

Cc1onc(-c2ccccc2Cl)c1C(=O)N(C)c1ccc(Cl)cc1
Population Apoptotic (%) [1]: 60% | Population Fragmented Nuclei (%) [1]: 17% | Population Healthy Nuclei (%) [1]: 68% | Population Hoechst High Intensity Objects (%) [1]: 7% | Population Membrane Permeable-Phenotype (%) [1]: 0% | Population Mitochondria Different-Phenotype (%) [1]: 7% | Population Mitotic Cells (%) [1]: 39% | Population Normal (%) [1]: 92% | Population Pyknosed Nuclei (%) [1]: 13% | Population Tubulin-Different-Phenotype (%) [1]: 23% | Total Cell Count [1]: 178 | Population Apoptotic (%) [2]: 35% | Population Fragmented Nuclei (%) [2]: 22% | Population Healthy Nuclei (%) [2]: 50% | Population Hoechst High Intensity Objects (%) [2]: 9% | Population Membrane Permeable-Phenotype (%) [2]: 6% | Population Mitochondria Different-Phenotype (%) [2]: 8% | Population Mitotic Cells (%) [2]: 65% | Population Normal (%) [2]: 90% | Population Pyknosed Nuclei (%) [2]: 27% | Population Tubulin-Different-Phenotype (%) [2]: 63% | Total Cell Count [2]: 161 | Population Apoptotic (%) [3]: 36% | Population Fragmented Nuclei (%) [3]: 16% | Population Healthy Nuclei (%) [3]: 70% | Population Hoechst High Intensity Objects (%) [3]: 2% | Population Membrane Permeable-Phenotype (%) [3]: 2% | Population Mitochondria Different-Phenotype (%) [3]: 6% | Population Mitotic Cells (%) [3]: 63% | Population Normal (%) [3]: 97% | Population Pyknosed Nuclei (%) [3]: 13% | Population Tubulin-Different-Phenotype (%) [3]: 29% | Total Cell Count [3]: 144 | Population Apoptotic (%) [4]: 37% | Population Fragmented Nuclei (%) [4]: 24% | Population Healthy Nuclei (%) [4]: 48% | Population Hoechst High Intensity Objects (%) [4]: 3% | Population Membrane Permeable-Phenotype (%) [4]: 5% | Population Mitochondria Different-Phenotype (%) [4]: 11% | Population Mitotic Cells (%) [4]: 62% | Population Normal (%) [4]: 96% | Population Pyknosed Nuclei (%) [4]: 27% | Population Tubulin-Different-Phenotype (%) [4]: 64% | Total Cell Count [4]: 151 | Population Apoptotic (%) [5]: 44% | Population Fragmented Nuclei (%) [5]: 18% | Population Healthy Nuclei (%) [5]: 65% | Population Hoechst High Intensity Objects (%) [5]: 7% | Population Membrane Permeable-Phenotype (%) [5]: 0% | Population Mitochondria Different-Phenotype (%) [5]: 1% | Population Mitotic Cells (%) [5]: 55% | Population Normal (%) [5]: 92% | Population Pyknosed Nuclei (%) [5]: 16% | Population Tubulin-Different-Phenotype (%) [5]: 16% | Total Cell Count [5]: 178 | Population Apoptotic (%) [6]: 39% | Population Fragmented Nuclei (%) [6]: 22% | Population Healthy Nuclei (%) [6]: 54% | Population Hoechst High Intensity Objects (%) [6]: 12% | Population Membrane Permeable-Phenotype (%) [6]: 8% | Population Mitochondria Different-Phenotype (%) [6]: 4% | Population Mitotic Cells (%) [6]: 60% | Population Normal (%) [6]: 87% | Population Pyknosed Nuclei (%) [6]: 23% | Population Tubulin-Different-Phenotype (%) [6]: 56% | Total Cell Count [6]: 182 | Population Apoptotic (%) [7]: 20% | Population Fragmented Nuclei (%) [7]: 16% | Population Healthy Nuclei (%) [7]: 76% | Population Hoechst High Intensity Objects (%) [7]: 2% | Population Membrane Permeable-Phenotype (%) [7]: 1% | Population Mitochondria Different-Phenotype (%) [7]: 4% | Population Mitotic Cells (%) [7]: 80% | Population Normal (%) [7]: 97% | Population Pyknosed Nuclei (%) [7]: 7% | Population Tubulin-Different-Phenotype (%) [7]: 32% | Total Cell Count [7]: 134 | Population Apoptotic (%) [8]: 54% | Population Fragmented Nuclei (%) [8]: 21% | Population Healthy Nuclei (%) [8]: 55% | Population Hoechst High Intensity Objects (%) [8]: 4% | Population Membrane Permeable-Phenotype (%) [8]: 6% | Population Mitochondria Different-Phenotype (%) [8]: 6% | Population Mitotic Cells (%) [8]: 45% | Population Normal (%) [8]: 95% | Population Pyknosed Nuclei (%) [8]: 23% | Population Tubulin-Different-Phenotype (%) [8]: 59% | Total Cell Count [8]: 149 | Population Apoptotic (%) [9]: 76% | Population Fragmented Nuclei (%) [9]: 26% | Population Healthy Nuclei (%) [9]: 62% | Population Hoechst High Intensity Objects (%) [9]: 9% | Population Membrane Permeable-Phenotype (%) [9]: 0% | Population Mitochondria Different-Phenotype (%) [9]: 1% | Population Mitotic Cells (%) [9]: 23% | Population Normal (%) [9]: 90% | Population Pyknosed Nuclei (%) [9]: 10% | Population Tubulin-Different-Phenotype (%) [9]: 22% | Total Cell Count [9]: 185 | Population Apoptotic (%) [10]: 48% | Population Fragmented Nuclei (%) [10]: 28% | Population Healthy Nuclei (%) [10]: 54% | Population Hoechst High Intensity Objects (%) [10]: 11% | Population Membrane Permeable-Phenotype (%) [10]: 10% | Population Mitochondria Different-Phenotype (%) [10]: 6% | Population Mitotic Cells (%) [10]: 51% | Population Normal (%) [10]: 88% | Population Pyknosed Nuclei (%) [10]: 17% | Population Tubulin-Different-Phenotype (%) [10]: 51% | Total Cell Count [10]: 188 | Population Apoptotic (%) [11]: 44% | Population Fragmented Nuclei (%) [11]: 25% | Population Healthy Nuclei (%) [11]: 68% | Population Hoechst High Intensity Objects (%) [11]: 4% | Population Membrane Permeable-Phenotype (%) [11]: 0% | Population Mitochondria Different-Phenotype (%) [11]: 3% | Population Mitotic Cells (%) [11]: 55% | Population Normal (%) [11]: 95% | Population Pyknosed Nuclei (%) [11]: 6% | Population Tubulin-Different-Phenotype (%) [11]: 34% | Total Cell Count [11]: 141 | Population Apoptotic (%) [12]: 65% | Population Fragmented Nuclei (%) [12]: 31% | Population Healthy Nuclei (%) [12]: 55% | Population Hoechst High Intensity Objects (%) [12]: 1% | Population Membrane Permeable-Phenotype (%) [12]: 8% | Population Mitochondria Different-Phenotype (%) [12]: 6% | Population Mitotic Cells (%) [12]: 35% | Population Normal (%) [12]: 98% | Population Pyknosed Nuclei (%) [12]: 12% | Population Tubulin-Different-Phenotype (%) [12]: 53% | Total Cell Count [12]: 166
